The source of these data is ChEMBL document CHEMBL4002602, “Design, Synthesis of Novel, Potent, Selective, Orally Bioavailable Adenosine A2A Receptor Antagonists and Their Biological Evaluation” (J Med Chem, 2017).

pKi: −log10 of the molar value. Active and inactive are the calls of the source. No cut-off for these calls is given here.

The target of one data set is T1, Adenosine receptor A1 (Homo sapiens, UniProt P30542).
T1 sequence (P30542 whole entry): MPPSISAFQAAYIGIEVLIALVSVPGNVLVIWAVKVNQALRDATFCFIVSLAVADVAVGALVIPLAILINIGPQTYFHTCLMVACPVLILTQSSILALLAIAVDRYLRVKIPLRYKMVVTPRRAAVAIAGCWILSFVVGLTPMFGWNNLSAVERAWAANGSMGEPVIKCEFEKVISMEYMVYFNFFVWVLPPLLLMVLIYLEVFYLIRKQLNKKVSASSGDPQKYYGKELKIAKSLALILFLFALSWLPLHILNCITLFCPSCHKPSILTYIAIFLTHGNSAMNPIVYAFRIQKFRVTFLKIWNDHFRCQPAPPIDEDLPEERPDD
The experiment in a line: Antagonist activity at human adenosine A1 receptor expressed in HEK293 cell membranes assessed as decrease in CPA/forskolin-induced cAMP level pretreated for 15 mins followed by agonist addition for 15 mins and subsequent forskolin stimulation measured after 30 mins. The class given is functional, cell-based. In short, it runs like this:
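HTRF cAMP assay in overnight-seeded HEK cells expressing human A1, A2A or A2B, pretreated with ADA 1 U/ml for 90 min at 37 °C. Cells were given compound at increasing concentrations for 15 min, then agonist at room temperature in incomplete DMEM with ADA: CPA 1 nM, 15 min (A1); CGS-21680 10 nM, 30 min (A2A); NECA 70 nM, 15 min (A2B). Rolipram 20 μM for A1 and A2A; forskolin 30 min for A1 only. 12 concentrations, triplicates; IC50/Ki by curve fitting.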

The nature of data set [1]: Metabolic stability in rat hepatocytes at 1 uM after 3 to 30 mins by LC-MS/MS analysis. The data set is classed as ADME, cell-based, Hepatocyte.
The nature of data set [2]: AUC (0 to t) in Wistar rat brain at 10 mg/kg administered through oral gavage by LC/MS/MS analysis. The class given is ADME, organism-based. In a few lines: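 Male Wistar rats (230 ± 15 g), fasted overnight, given an oral suspension (1% Tween 80, 0.5% NaCMC; 1 mg/mL, 10 mL/kg). Blood and brain were collected discretely at 0.5, 2, 4 and 8 h. Brain was washed in PBS pH 7.4, weighed and homogenized, then acetonitrile-precipitated with internal standard. LC/MS/MS against standards in blank brain homogenate; n=4.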

Data set [3] is described as follows: AUC (0 to t) in Wistar rat plasma at 10 mg/kg administered through oral gavage by LC/MS/MS analysis. The class given is ADME, organism-based.
Data set [4] in a line: Ratio of AUC (0 to t) in Wistar rat brain to AUC (0 to t) in Wistar rat plasma at 10 mg/kg administered through oral gavage by LC/MS/MS analysis. The data set is classed as ADME, organism-based. Particulars: brain and plasma, read-out: Ratio AUC. In short, it runs like this:
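Male Wistar rats (230 ± 15 g), fasted overnight, water ad libitum; single oral dose of 10 mg/kg as suspension in 1% Tween 80/0.5% NaCMC, n=4. Blood and brain collected by discrete sampling at 0.5, 2, 4 and 8 h post dose. Brain washed in PBS and homogenised, plasma and homogenate precipitated with acetonitrile plus internal standard, LC/MS/MS; AUC0-t from non-compartmental analysis.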

Data set [5] has as its system Rattus norvegicus. Briefly: Neuroprotective activity in po dosed 6-OHDA-lesioned Wistar rat model of parkinson disease assessed as increase in L-DOPA induced contralateral rotations pretreated for 30 mins followed by benserazide addition and subsequent L-DOPA stimulation for 30 mins measured at 60 mins post dose. The class given is functional, organism-based. In short, it runs like this: (§1)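 Male Wistar rats (295–305 g) anesthetized with ketamine/xylazine and given desipramine 10 mg/kg i.p. 30 min before 6-OHDA lesioning. At two weeks, rats were screened with apomorphine 0.05 mg/kg i.p. and kept only if they made ≥100 rotations in 1 h. Compound (30 or 100 mg/kg p.o., in 1% Tween 80/0.5% MC) was given 30 min before benserazide. L-DOPA 4 mg/kg i.p. followed 30 min later. Contralateral rotations counted over 2 h; one-way ANOVA with Dunnett's test.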

Data set [6] concerns Rattus norvegicus. Briefly: Neuroprotective activity in 6-OHDA-lesioned Wistar rat model of parkinson disease assessed as increase in L-DOPA induced contralateral rotations at 100 mg/kg, po pretreated for 30 mins followed by benserazide addition and subsequent L-DOPA stimulation for 30 mins measured up to 2 hrs. The data set is classed as functional, organism-based. In short, it runs like this:
as §1

Data set [7] deals with Voltage-gated inwardly rectifying potassium channel KCNH2 (Homo sapiens, UniProt Q12809). The experiment in a line: Inhibition of [3H]-astemizole binding to human ERG at 10 uM after 2 hrs by liquid scintillation counting method relative to control. The following applies: 2 h, 10 µM.
Sequence of Voltage-gated inwardly rectifying potassium channel KCNH2 (Q12809 whole entry): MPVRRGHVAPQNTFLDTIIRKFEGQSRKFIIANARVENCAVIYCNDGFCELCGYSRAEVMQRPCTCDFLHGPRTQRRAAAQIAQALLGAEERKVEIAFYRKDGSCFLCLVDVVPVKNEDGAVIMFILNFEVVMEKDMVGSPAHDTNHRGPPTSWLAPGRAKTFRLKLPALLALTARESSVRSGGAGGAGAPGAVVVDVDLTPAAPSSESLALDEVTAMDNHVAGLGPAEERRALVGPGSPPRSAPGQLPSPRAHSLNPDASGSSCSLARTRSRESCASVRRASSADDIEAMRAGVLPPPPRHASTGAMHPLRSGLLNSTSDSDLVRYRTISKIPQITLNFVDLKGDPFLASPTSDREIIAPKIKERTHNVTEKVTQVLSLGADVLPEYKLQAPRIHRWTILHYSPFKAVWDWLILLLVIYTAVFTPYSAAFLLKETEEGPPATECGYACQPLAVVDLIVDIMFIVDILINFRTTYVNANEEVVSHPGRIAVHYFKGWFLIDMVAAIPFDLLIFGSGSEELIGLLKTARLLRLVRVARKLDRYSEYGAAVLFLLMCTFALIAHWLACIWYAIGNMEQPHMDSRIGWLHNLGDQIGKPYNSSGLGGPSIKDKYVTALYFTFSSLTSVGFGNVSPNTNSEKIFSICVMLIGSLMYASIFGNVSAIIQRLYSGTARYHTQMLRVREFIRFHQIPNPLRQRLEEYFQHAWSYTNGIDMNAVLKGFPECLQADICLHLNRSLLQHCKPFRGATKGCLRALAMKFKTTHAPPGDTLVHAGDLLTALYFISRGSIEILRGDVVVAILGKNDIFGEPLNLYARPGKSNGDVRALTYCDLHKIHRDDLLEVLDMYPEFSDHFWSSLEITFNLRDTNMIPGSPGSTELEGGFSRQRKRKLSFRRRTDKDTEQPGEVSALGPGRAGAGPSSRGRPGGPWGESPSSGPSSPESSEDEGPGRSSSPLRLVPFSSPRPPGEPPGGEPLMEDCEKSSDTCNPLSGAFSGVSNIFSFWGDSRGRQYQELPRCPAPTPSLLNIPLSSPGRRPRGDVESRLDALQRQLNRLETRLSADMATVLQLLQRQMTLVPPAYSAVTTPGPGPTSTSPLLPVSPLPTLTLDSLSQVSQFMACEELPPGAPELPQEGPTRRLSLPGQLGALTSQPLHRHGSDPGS

For orientation: pKi means the negative decadic logarithm of the Ki, by convention in mol/L. Regarding `COc1ccc(N2CCOCC2)c2sc(NC(=O)C(C)(C)Oc3ccc(F)cc3)nc12`, the pKi on Adenosine receptor A1 was 5.70.

Take `COc1cnc(N2CCOCC2)c2sc(NC(=O)C(C)(C)Oc3ccc(F)cc3)nc12`: in data set [1], the Stability result is reported as “Stable”.

The AUC(0-t) is the area under the concentration-time curve up to a stated or last time point. `CCN(CC)C1CCC(C)(C(=O)Nc2nc3c(OC)ccc(N4CCOCC4)c3s2)CC1` (stereo not drawn): the AUC(0-t) in data set [2] came to 1.1 µM·h; in data set [3], 4.7 µM·h. In addition, the Kp in data set [4] was determined as 0.25. In the data set with Rattus norvegicus [5], the Activity entry is “Dose-dependent effect”. Moreover, in the data set on Rattus norvegicus [6], the result was Active.

With `COc1ccc(N2CCOCC2)c2sc(NC(=O)C3(C)CCC(C)(O)CC3)nc12` (stereo not drawn), the “inhibition (INH)” value in data set [7] was “Not Active”.
